Results taken from ChEMBL document CHEMBL1240443, “A study of cytotoxicity of novel chlorokojic acid derivatives with their antimicrobial and antiviral activities” (Eur J Med Chem, 2010).
≈ marks a conversion by molar mass, not a printed value.

Experiments:
[1] = test system: Pseudomonas aeruginosa; assay: Antimicrobial activity against trimethoprim-sulfamethoxazole and tazobactum-induced Pseudomonas aeruginosa by spectrophotometry; type: functional
In short: (§1)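 Broth microdilution in Mueller–Hinton broth. Two-fold dilutions from 256 to 0.125 µg/mL. Inoculum 10^5 c.f.u./mL, diluted from a McFarland 0.5 culture. Incubated at 35 °C for 24 h and 48 h in a humid chamber, triplicate.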

[2] = test system: Human respirovirus 3; assay: Antiviral activity against parainfluenza-3 virus infected in Vero cells assessed as reduction of virus-induced cytopathic effect; type: functional
In short: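 Vero cells grown in EMEM with 10% fetal calf serum. Two-fold dilutions from 51.2 to 0.012 µg/mL, with PI-3 added at its TCID50-based titre, held 2 h at 37 °C in 5% CO2. CPE scored by microscope against untreated controls, giving the CPE-inhibitory concentration range.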

[3] = Cytotoxicity against african green monkey Vero cells after 48 hrs; type: cell-based; details: chlorocebus sabaeus
In short: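 Confluent cell monolayers exposed to two-fold (Log2) dilutions of each sample (51.2–0.012 µg/mL) in EMEM, 5% CO2, 37 °C, 48 h. Scored by light microscopy against untreated cultures; rows damaging all cells counted toxic. Maximum non-toxic concentration (MNTC, µg/mL) taken as highest concentration leaving cells unaffected. Vero grown in EMEM/10% fetal calf serum with streptomycin/penicillin.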

[4] = test system: Acinetobacter baumannii; assay: Antimicrobial activity against cephalosporin-resistant Acinetobacter baumannii by spectrophotometry; type: functional; in short: as §1
[5] = test system: Acinetobacter baumannii; assay: Antimicrobial activity against Acinetobacter baumannii RSKK 02026 by spectrophotometry; type: functional; in short: as §1
[6] = test system: Proteus mirabilis; assay: Antimicrobial activity against extended spectrum beta lactamase expressing Proteus mirabilis by spectrophotometry; type: functional; in short: as §1
[7] = test system: Proteus mirabilis; assay: Antimicrobial activity against Proteus mirabilis ATCC 7002 by spectrophotometry; type: functional; in short: as §1
[8] = test system: Escherichia coli; assay: Antimicrobial activity against extended spectrum beta lactamase expressing Escherichia coli by spectrophotometry; type: functional; in short: as §1
[9] = test system: Klebsiella pneumoniae; assay: Antimicrobial activity against Klebsiella pneumoniae RSKK 574 by spectrophotometry; type: functional; in short: as §1
[10] = test system: Klebsiella pneumoniae; assay: Antimicrobial activity against extended spectrum beta lactamase expressing Klebsiella pneumoniae by spectrophotometry; type: functional; in short: as §1
[11] = test system: Staphylococcus aureus; assay: Antimicrobial activity against methicillin-resistant Staphylococcus aureus by spectrophotometry; type: functional; in short: as §1
[12] = test system: Enterococcus faecalis; assay: Antimicrobial activity against Enterococcus faecalis ATCC 29212 by spectrophotometry; type: functional; in short: as §1
[13] = test system: Enterococcus faecalis; assay: Antimicrobial activity against cephalosporin-resistant Enterococcus faecalis by spectrophotometry; type: functional; in short: as §1
[14] = test system: Bacillus subtilis; assay: Antimicrobial activity against Bacillus subtilis ATCC 6633 by spectrophotometry; type: functional; in short: as §1
[15] = test system: Bacillus subtilis; assay: Antimicrobial activity against ceftriaxone-resistant Bacillus subtilis by spectrophotometry; type: functional; in short: as §1
[16] = test system: Candida parapsilosis; assay: Antifungal activity against Candida parapsilosis ATCC 22019 by spectrophotometry; type: functional; details: Lodderomyces parapsilosis
In short: (§2)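 Yeast broth microdilution in RPMI-1640 with L-glutamine, buffered to pH 7 with MOPS. Inoculum 10^5 c.f.u./mL, prepared by the spectrophotometric method. Two-fold dilutions from 256 to 0.125 µg/mL. Incubated at 35 °C for 24 h and 48 h in a humid chamber, triplicate.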

[17] = test system: Candida albicans; assay: Antifungal activity against Candida albicans ATCC 10231 by spectrophotometry; type: functional; in short: as §2
[18] = test system: Escherichia coli; assay: Antimicrobial activity against Escherichia coli ATCC 35218 by spectrophotometry; type: functional; in short: as §1
[19] = Cytotoxicity against MDBK cells after 48 hrs; type: cell-based, Bos taurus; details: cattle
[20] = test system: Pseudomonas aeruginosa; assay: microbe, parasite or virus in culture; details: ATCC 10145

| Compound | MIC [1] [µg/mL] | CPE-inhibitory concentration [2] [µg/mL] | MNTC at 48 h [3] [µg/mL] | MIC [4] [µg/mL] | MIC [5] [µg/mL] | MIC [6] [µg/mL] | MIC [7] [µg/mL] | MIC [8] [µg/mL] | MIC [9] [µg/mL] | MIC [10] [µg/mL] | MIC [11] [µg/mL] | MIC [12] [µg/mL] | MIC [13] [µg/mL] | MIC [14] [µg/mL] | MIC [15] [µg/mL] | MIC [16] [µg/mL] | MIC [17] [µg/mL] | MIC [18] [µg/mL] | MNTC at 48 h [19] [µg/mL] | MIC [20] [µg/mL] |
| --- | --- | --- | --- | --- | --- | --- | --- | --- | --- | --- | --- | --- | --- | --- | --- | --- | --- | --- | --- | --- |
| GENTAMICIN | 2 |  |  |  |  |  |  |  |  |  |  |  |  |  |  |  |  |  |  |  |
| CCOC(=O)C1=C[C@@H](OC(CC)CC)[C@H](NC(C)=O)[C@@H](N)C1 [OSELTAMIVIR] |  | 0.012 | 1.6 |  |  |  |  |  |  |  |  |  |  |  |  |  |  |  |  |  |
| CC1(C)S[C@@H]2[C@H](NC(=O)[C@H](N)c3ccccc3)C(=O)N2[C@H]1C(=O)O [AMPICILLIN] |  |  |  | > 128 | 2 (≈ 5.72 µM) | > 128 | 2 (≈ 5.72 µM) | > 128 | 2 (≈ 5.72 µM) | > 128 | > 128 | 0.5 (≈ 1.43 µM) | > 128 | 0.12 (≈ 0.343 µM) | 0.5 (≈ 1.43 µM) |  |  |  |  |  |
| OC(Cn1cncn1)(Cn1cncn1)c1ccc(F)cc1F [FLUCONAZOLE] |  |  |  |  |  |  |  |  |  |  |  |  |  |  |  | 4 (≈ 13.1 µM) | 2 (≈ 6.53 µM) |  |  |  |
| CC(C)(C)OC(=O)N1CCN(Cc2oc(CCl)cc(=O)c2O)CC1 | 16 (≈ 44.6 µM) | 0.2 | 0.4 | 16 (≈ 44.6 µM) | 8 (≈ 22.3 µM) | 64 (≈ 178 µM) | 16 (≈ 44.6 µM) | 64 (≈ 178 µM) | 8 (≈ 22.3 µM) | 64 (≈ 178 µM) | 128 (≈ 357 µM) | 8 (≈ 22.3 µM) | 128 (≈ 357 µM) | 1 (≈ 2.79 µM) | 2 (≈ 5.57 µM) | 8 (≈ 22.3 µM) | 4 (≈ 11.1 µM) | 8 (≈ 22.3 µM) | 0.8 | 4 (≈ 11.1 µM) |
| O=c1cc(CCl)oc(CN2CCN(Cc3ccc(F)cc3)CC2)c1O | 64 (≈ 174 µM) | 0.05 | 0.4 | 64 (≈ 174 µM) | 32 (≈ 87.2 µM) | 64 (≈ 174 µM) | 16 (≈ 43.6 µM) | 64 (≈ 174 µM) | 16 (≈ 43.6 µM) | 64 (≈ 174 µM) | 64 (≈ 174 µM) | 16 (≈ 43.6 µM) | 32 (≈ 87.2 µM) | 32 (≈ 87.2 µM) | 64 (≈ 174 µM) | 16 (≈ 43.6 µM) | 16 (≈ 43.6 µM) | 16 (≈ 43.6 µM) | 1.6 | 16 (≈ 43.6 µM) |
| O=c1cc(CCl)oc(CN2CCC(O)(c3ccc(Cl)c(C(F)(F)F)c3)CC2)c1O | 16 (≈ 35.4 µM) | 0.05 | 0.4 | 16 (≈ 35.4 µM) | 4 (≈ 8.84 µM) | 64 (≈ 142 µM) | 8 (≈ 17.7 µM) | 64 (≈ 142 µM) | 4 (≈ 8.84 µM) | 64 (≈ 142 µM) | 64 (≈ 142 µM) | 16 (≈ 35.4 µM) | 32 (≈ 70.8 µM) | 1 (≈ 2.21 µM) | 2 (≈ 4.42 µM) | 8 (≈ 17.7 µM) | 4 (≈ 8.84 µM) | 4 (≈ 8.84 µM) | 0.8 | 2 (≈ 4.42 µM) |
| CC(=O)N1CCN(c2ccc(OCC3COC(Cn4ccnc4)(c4ccc(Cl)cc4Cl)O3)cc2)CC1 (centres undefined) [KETOCONAZOLE] |  |  |  |  |  |  |  |  |  |  |  |  |  |  |  | 1 (≈ 1.88 µM) | 1 (≈ 1.88 µM) |  |  |  |
